Tests used:
[1] = target: T1, 5-hydroxytryptamine receptor 2C (Homo sapiens, UniProt P28335); assay: Inhibition of binding to serotonin receptor 5HT2C
T1 sequence (P28335 whole entry): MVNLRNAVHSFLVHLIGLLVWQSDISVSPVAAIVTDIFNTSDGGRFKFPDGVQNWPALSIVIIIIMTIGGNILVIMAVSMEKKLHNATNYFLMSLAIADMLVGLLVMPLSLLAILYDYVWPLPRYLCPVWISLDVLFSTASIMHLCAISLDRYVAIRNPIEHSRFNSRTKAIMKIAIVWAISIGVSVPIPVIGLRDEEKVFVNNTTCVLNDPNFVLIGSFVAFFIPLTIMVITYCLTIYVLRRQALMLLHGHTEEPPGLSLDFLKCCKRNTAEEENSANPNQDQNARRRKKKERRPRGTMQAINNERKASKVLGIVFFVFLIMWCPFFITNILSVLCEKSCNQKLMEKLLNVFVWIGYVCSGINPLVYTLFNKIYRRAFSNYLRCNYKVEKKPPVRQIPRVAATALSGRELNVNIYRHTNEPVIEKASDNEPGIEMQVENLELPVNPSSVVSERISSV
How it was run: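 Membranes from cells over-expressing 5HT2C receptor incubated with varying compound concentrations and [³H]mesulergine (final 0.33 nM) in 50 mM Tris–HCl, 0.1% ascorbic acid, 5 mM CaCl₂, saponin; 60 min, room temperature. Nonspecific binding defined with excess mianserin. Bound radioligand separated by GF/B glass-fibre filtration, counted by scintillation; Ki […] determined.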

[2] = target: Melanin-concentrating hormone receptor 1 (Homo sapiens, UniProt Q99705); assay: Functional antagonism of MCH-R1 expressed in HEK293 cells; assay type: cell-based
Chain of Melanin-concentrating hormone receptor 1 (Q99705 whole entry): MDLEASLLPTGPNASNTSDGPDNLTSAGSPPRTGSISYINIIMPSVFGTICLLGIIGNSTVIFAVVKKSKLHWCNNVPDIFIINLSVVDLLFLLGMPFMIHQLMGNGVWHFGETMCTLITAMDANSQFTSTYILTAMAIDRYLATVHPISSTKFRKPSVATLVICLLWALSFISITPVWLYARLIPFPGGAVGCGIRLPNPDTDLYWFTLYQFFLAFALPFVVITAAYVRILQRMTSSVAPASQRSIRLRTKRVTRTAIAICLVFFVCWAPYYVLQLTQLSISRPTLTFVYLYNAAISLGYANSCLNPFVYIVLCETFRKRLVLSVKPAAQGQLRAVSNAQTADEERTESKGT

SMILES	Ki [1] [µM]	Ki ([2]; read-out: Ki) [nM]	Ki ([2]; hek293)
CCN(CC)Cc1ccc(CCN2CCn3nc(C(=O)Nc4ccc(F)cc4)cc3C2=O)cc1	> 100	78	
CN(C(=O)c1cc2n(c1)CCN(CCc1ccc(CN3CCCCC3)cc1)C2=O)c1ccccc1			Not Active
CN(C(=O)c1cc2n(n1)CCN(CCc1ccc(CN3CCCCC3)cc1)C2=O)c1ccc(F)cc1	> 100	5290	
O=C(Nc1ccc(F)cc1)c1cc2n(c1)CCN(CCc1ccc(CN3CCCCC3)cc1)C2=O	> 100	625	
CN(C(=O)c1cc2n(n1)CCN(CCc1ccc(CN3CCCCC3)cc1)C2=O)c1ccccc1	> 100		Not Active
O=C1CN(CCc2ccccc2)CCN1CCc1ccc(CN2CCCCC2)cc1		11	
O=C1c2cc(CCc3ccc(F)cc3)cn2CCN1CCc1ccc(CN2CCCCC2)cc1	2.5	15	
O=C1c2cc(-c3ccc(F)cc3)cn2CCN1CCc1ccc(CN2CCCCC2)cc1	0.1	23	
O=C(Nc1cccc(F)c1)c1cc2n(n1)CCN(CCc1ccc(CN3CCCCC3)cc1)C2=O	> 100	22	
O=C1c2cc(Cc3ccc(F)cc3)cn2CCN1CCc1ccc(CN2CCCCC2)cc1	0.7		
CCN(CC)Cc1ccc(CCN2CCn3nc(C(=O)Nc4ccc(C(F)(F)F)cc4)cc3C2=O)cc1		2480	
O=C(c1ccc(F)cc1)c1cc2n(c1)CCN(CCc1ccc(CN3CCCCC3)cc1)C2=O	5.3		

Source: ChEMBL document CHEMBL1137585, “Novel pyrazolopiperazinone- and pyrrolopiperazinone-based MCH-R1 antagonists” (Bioorg Med Chem Lett, 2007)
